The values below come from ChEMBL document CHEMBL1275265, “Synthesis and biological evaluation of N-antipyrine-4-substituted amino-3-chloromaleimide derivatives” (Eur J Med Chem, 2010).

Each structure is given as a SMILES string. ≈ marks a conversion by molar mass, not a printed value. Calls of active or inactive are those of the source. The calls are words filed in the database; no cut-off is given here. A value given as a limit tells only on which side of the number the result lay.

For one data set, the system named is Pseudomonas aeruginosa. Briefly: Antibacterial activity against Pseudomonas aeruginosa ATCC 27853 at < 100 ug/mL by agar dilution method. It is filed as functional, organism-based. An outline of the steps:
(§1)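 Agar dilution on 1 mL Mueller-Hinton agar slants. Compounds were serially two-fold diluted in DMSO (final DMSO ≤2%) to give 10–100 µg/mL in the medium. Bacteria were grown on MHA at 35 °C for 24 h, suspended in 0.86% saline at 1.5 × 10^8 cell/mL (0.5 McFarland), and 1 µL was added per slant. Slants were incubated at 35 °C. Drug-free blank included; each assay run three times; MIC recorded.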

A further data set has as its system Escherichia coli. Briefly: Antibacterial activity against Escherichia coli ATCC 11775 at < 100 ug/mL by agar dilution method. The class given is functional, organism-based. The procedure, abridged:
as §1

In a further data set the test system is Enterobacter cloacae. Briefly: Antibacterial activity against Enterobacter cloacae ATCC 35030 at < 100 ug/mL by agar dilution method. It is filed as functional, organism-based. The procedure, abridged:
as §1

Another data set deals with Salmonella typhimurium. Briefly: Antibacterial activity against Salmonella Typhimurium ATCC 14028 at < 100 ug/mL by agar dilution method. Particulars: Salmonella enterica subsp. enterica serovar Typhimurium. It is filed as functional, organism-based. An outline of the steps: as §1
The next data set relates to Staphylococcus aureus. Briefly: Antibacterial activity against Staphylococcus aureus ATCC 6538P at < 100 ug/mL by agar dilution method. It is filed as functional, organism-based. The procedure, abridged:
as §1

A further data set concerns Mus musculus. Briefly: Antinociceptive activity in Swiss mouse assessed as inhibition of acetic acid-induced writhing at 10 mg/kg, ip administered 30 mins before acetic acid challenge measured after 20 mins relative to control. It is filed as functional. Particulars: route intraperitoneal. An outline of the steps:
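Mice were given 10 mg/kg i.p. in Tween 80/0.9% NaCl (Tween ≤5%) 30 min before i.p. 0.6% acetic acid, at 20–22 °C. Abdominal constrictions plus hind-limb stretching were counted cumulatively over 20 min in individual funnels. Groups of six, randomized and blinded. Inhibition was calculated versus vehicle controls (10 ml/kg i.p.); ANOVA with Dunnett's test.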

The test system of the next data set is Bacillus subtilis. Briefly: Antibacterial activity against Bacillus subtilis ATCC 23858 at < 100 ug/mL by agar dilution method. It is filed as functional, organism-based. The procedure, abridged: as §1
In another data set the test system is Proteus mirabilis. Briefly: Antibacterial activity against Proteus mirabilis ATCC 25933 at < 100 ug/mL by agar dilution method. The class given is functional, organism-based. An outline of the steps: as §1
In a further data set the test system is Bacillus cereus. Briefly: Antibacterial activity against Bacillus cereus ATCC 14579 at < 100 ug/mL by agar dilution method. The class given is functional. The procedure, abridged: as §1
The subject of another data set is Streptococcus agalactiae. Briefly: Antibacterial activity against Streptococcus agalactiae ATCC 13813 at < 100 ug/mL by agar dilution method. The class given is functional. An outline of the steps: as §1
In data set [1] the test system is Staphylococcus saprophyticus. Briefly: Antibacterial activity against Staphylococcus saprophyticus ATCC 35552 at < 100 ug/mL by agar dilution method. The class given is functional, organism-based. An outline of the steps:
as §1

The nature of data set [2]: Toxicity in Artemia salina assessed as mortality after 24 hrs. Particulars: in vivo. The class given is organism-based. An outline of the steps:
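Artemia salina hatched at pH 9.0 (Na2CO3), 25 °C, strong aeration, continuous light (2000 Lux). Phototropic nauplii were collected about 12 h after hatching, and groups of 10 were exposed per well to various compound concentrations for 24 h. Survivors were counted and % deaths calculated.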

`Cc1cccc(NC2=C(Cl)C(=O)N(c3c(C)n(C)n(-c4ccccc4)c3=O)C2=O)c1`: the result in the data set with Pseudomonas aeruginosa, with Escherichia coli, in the data set on Enterobacter cloacae, in the data set on Salmonella typhimurium, in the data set with Staphylococcus aureus and in the data set on Bacillus subtilis was inactive. Further, the outcome (in the data set with Proteus mirabilis; with Bacillus cereus; with Streptococcus agalactiae; in data set [1]) was inactive. Further, in the data set on Mus musculus, the inhibition in vivo at 10 mg/kg stood at 49.7%. For the same compound, the 50% lethal concentration (LC50) at 24 h in [2] was 90.5 µg/mL (≈ 214 µM).

Take `Cc1c(N2C(=O)C(Cl)=C(Nc3cccc(C(=O)O)c3)C2=O)c(=O)n(-c2ccccc2)n1C`: the result with Pseudomonas aeruginosa, with Escherichia coli, with Enterobacter cloacae, with Salmonella typhimurium, with Staphylococcus aureus and in the data set on Bacillus subtilis was inactive. For the same compound, the result (in the data set with Proteus mirabilis; in the data set with Bacillus cereus; in the data set on Streptococcus agalactiae; in data set [1]) was inactive. In the data set with Mus musculus, the inhibition in vivo at 10 mg/kg is 33.9%. In addition, the 50% lethal concentration (LC50) at 24 h in data set [2] is more than 1000 µg/mL.

With `COc1cc(NC2=C(Cl)C(=O)N(c3c(C)n(C)n(-c4ccccc4)c3=O)C2=O)cc(OC)c1`, the result in the data set on Pseudomonas aeruginosa, in the data set on Escherichia coli, in the data set on Enterobacter cloacae, with Salmonella typhimurium, with Staphylococcus aureus and in the data set on Bacillus subtilis was inactive. In addition, the outcome (in the data set on Proteus mirabilis; in the data set on Bacillus cereus; with Streptococcus agalactiae; in data set [1]) was inactive. The inhibition in vivo at 10 mg/kg in the data set on Mus musculus was found to be 72%. Besides, the 50% lethal concentration (LC50) at 24 h in data set [2] was 249 µg/mL (≈ 530 µM).

For the compound `Cc1c(N2C(=O)C(Cl)=C(N3CCN(c4ccccn4)CC3)C2=O)c(=O)n(-c2ccccc2)n1C`, the result in the data set with Pseudomonas aeruginosa, with Escherichia coli, in the data set with Enterobacter cloacae, in the data set on Salmonella typhimurium, in the data set on Staphylococcus aureus and in the data set on Bacillus subtilis was inactive. For the same compound, the result (in the data set on Proteus mirabilis; with Bacillus cereus; with Streptococcus agalactiae; in [1]) was inactive. Moreover, the inhibition in vivo at 10 mg/kg in the data set on Mus musculus was found to be 77.7%. In data set [2], the LC50 at 24 h is more than 1000 µg/mL.

Consider `Cc1c(N2C(=O)C(Cl)=C(Nc3ccc(C(=O)O)cc3)C2=O)c(=O)n(-c2ccccc2)n1C`, for which the outcome in the data set on Pseudomonas aeruginosa, in the data set with Escherichia coli, with Enterobacter cloacae, in the data set with Salmonella typhimurium, in the data set with Staphylococcus aureus and with Bacillus subtilis was inactive. Also, the result (in the data set with Proteus mirabilis; with Bacillus cereus; in the data set on Streptococcus agalactiae; in [1]) was inactive. The inhibition in vivo at 10 mg/kg in the data set with Mus musculus worked out at 63.6%. Also, the median lethal concentration (LC50) at 24 h in data set [2] is more than 1000 µg/mL.

Turning to `Cc1c(N2C(=O)C(Cl)=C(NCCc3ccccc3)C2=O)c(=O)n(-c2ccccc2)n1C`, the outcome in the data set on Pseudomonas aeruginosa, with Escherichia coli, in the data set on Enterobacter cloacae, in the data set on Salmonella typhimurium, with Staphylococcus aureus and in the data set with Bacillus subtilis was inactive. Further, the result (with Proteus mirabilis; in the data set with Bacillus cereus; in the data set with Streptococcus agalactiae; in data set [1]) was inactive. The inhibition in vivo at 10 mg/kg with Mus musculus was 81.8%. Also, in data set [2], the 50% lethal concentration (LC50) at 24 h was more than 1000 µg/mL.
